# According to ChEMBL document CHEMBL5154824, “Design and synthesis of multifunctional microtubule targeting agents endowed with dual pro-apoptotic and anti-autophagic efficacy” (Eur J Med Chem, 2022):
# Active and inactive are the calls of the source. The calls are words filed in the database; no cut-off is given here.
# Columns and labels:
# [1] = target: Albumin (Bos taurus, UniProt P02769); assay: Binding affinity to bovine serum albumin assessed as increase in fluorescence intensity; details: cattle
# In short: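 Saturation assay: compound fixed at 1 μM was incubated with increasing amounts of BSA. Fluorescence was read with excitation at 350 nm and emission at 450 nm in a plate reader.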
# [2] = Cytotoxicity against human MFD-1 cells assessed as inhibition of cell growth measured after 72 hrs by MTT assay; type: functional, cell-based; details: MFD-1, 72 h
# In short: (§1)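 Oesophageal adenocarcinoma lines were exposed to at least 8 increasing concentrations for 72 h. Viability was measured by MTT. IC50 is the mean ± SD of at least three independent experiments.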
# [3] = system: TR146; assay: Induction of apoptosis in human TR146 cells assessed as increase in apoptotic cells at 0.5 uM after 48 hrs by Annexin V-FITC/PI staining based flow cytometry method; type: functional, cell-based
# In short: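 Ca9.22 or TR146 cells were seeded at 30×10^4 cells/mL and treated with 500 nM compound or 1% EtOH (v/v) vehicle for 48 h. Annexin V/PI staining was read by flow cytometry, gating 10,000 cells on vehicle-treated cells. Data are mean ± SEM (n = 3).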
# [4] = system: SCC-4; assay: Induction of apoptosis in human SCC-4 cells assessed as increase in apoptotic cells at 0.5 uM after 48 hrs by Annexin V-FITC/PI staining based flow cytometry method; type: functional, cell-based
# In short: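 SCC4 cells were treated at 0.5 or 2 μM for 48 h, then stained with Annexin V/PI and analysed by flow cytometry. Data are mean ± SEM of three independent experiments, with an unpaired one-tailed t-test versus vehicle.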
# [5] = Ratio of IC50 for cytotoxicity against human HeLa cells overexpressing tubulin beta3 assessed as inhibition of cell growth measured after 48 hrs to IC50 for cytotoxicity against human HeLa cells assessed as inhibition of cell growth measured after 48 hrs; type: functional
# In short: (§2)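 MTT assay: cells exposed to increasing compound concentrations for 48 h. Lines were A2780 and its P-gp-overexpressing A2780AD counterpart, and HeLa and HeLa β3 (tubulin β3-overexpressing). IC50 is the mean ± SD of three independent experiments. R/S is the IC50 in the resistant line divided by that in the parental line.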
# [6] = target: Tubulin (Homo sapiens) (UniProt P68371+Q9H4B7+P0DPH7+P68366+Q13509+Q71U36+P04350+Q3ZCM7+P07437+P68363+Q9BQE3+Q6PEY2+Q13885+Q9BVA1+Q9BUF5); assay: Binding affinity to tubulin (unknown origin) assessed as fluorescence peak around 460 nm by UV/vis absorption spectroscopy; type: protein-complex assay
# [7] = system: HeLa; assay: Induction of morphological changes in human HeLa cells assessed as increase in actin stress fibres at 10 uM incubated for 3 hrs by phalloidin staining based laser scanning confocal microscopic analysis; type: functional, cell-based
# In short: (§3)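 HeLa cells in growth medium were treated at 1 or 10 μM, with BafA1 300 nM as reference, for 3 h. Cells were fixed in 4% PFA, stained with anti-GM130 for the Golgi and AF647-phalloidin for actin, and imaged by laser scanning confocal microscopy.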
# [8] = system: HeLa; assay: Induction of autophagy in human HeLa cells assessed as increase in number of autophagosomes formation at 10 uM measured after 3 hrs by immunofluorescence based laser scanning confocal microscopic analysis; type: functional, cell-based
# In short: (§4)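 HeLa cells in growth medium were treated at 1 or 10 μM, with BafA1 300 nM as reference, for 3 h. Cells were fixed in ice-cold methanol, immunostained for LC3 (autophagosomes) and LAMP1, and imaged by laser scanning confocal microscopy.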
# [9] = Ratio of IC50 for cytotoxicity against human […] assessed as inhibition of cell growth measured after 48 hrs to IC50 for cytotoxicity against human A2780 cells assessed as inhibition of cell growth measured after 48 hrs; type: functional; in short: as §2
# [10] = system: OE19; assay: Cytotoxicity against human OE19 cells assessed as inhibition of cell growth measured after 72 hrs by MTT assay; type: functional, cell-based; details: OE19, 72 h; in short: as §1
# [11] = system: HeLa; assay: Inhibition of autophagosome degradationin human HeLa cells at 1 uM incubated for 3 hrs with HBSS medium by immunofluorescence based laser scanning confocal microscopic analysis; type: functional, cell-based
# In short: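 HeLa cells were treated in HBSS at 1 or 10 μM, with BafA1 300 nM as reference, for 3 h. After fixation in ice-cold methanol, LC3 and LAMP1 were immunostained. Laser scanning confocal microscopy assessed autophagosome number and LC3/LAMP1 colocalisation.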
# [12] = system: HeLa; assay: Induction of morphological changes in human HeLa cells assessed as cell rounding at 10 uM incubated for 3 hrs by phalloidin staining based laser scanning confocal microscopic analysis; type: functional; in short: as §3
# [13] = system: HeLa; assay: Induction of autophagy in human HeLa cells assessed as increase in number of autophagosomes formation at 1 uM measured after 3 hrs by immunofluorescence based laser scanning confocal microscopic analysis; type: functional, cell-based; in short: as §4
# [14] = system: HeLa; assay: Induction of morphological changes in human HeLa cells assessed as golgi complex fragmentation at 1 uM incubated for 3 hrs by phalloidin staining based laser scanning confocal microscopic analysis; type: functional, cell-based; in short: as §3
# Sequence of Albumin (P02769 whole entry): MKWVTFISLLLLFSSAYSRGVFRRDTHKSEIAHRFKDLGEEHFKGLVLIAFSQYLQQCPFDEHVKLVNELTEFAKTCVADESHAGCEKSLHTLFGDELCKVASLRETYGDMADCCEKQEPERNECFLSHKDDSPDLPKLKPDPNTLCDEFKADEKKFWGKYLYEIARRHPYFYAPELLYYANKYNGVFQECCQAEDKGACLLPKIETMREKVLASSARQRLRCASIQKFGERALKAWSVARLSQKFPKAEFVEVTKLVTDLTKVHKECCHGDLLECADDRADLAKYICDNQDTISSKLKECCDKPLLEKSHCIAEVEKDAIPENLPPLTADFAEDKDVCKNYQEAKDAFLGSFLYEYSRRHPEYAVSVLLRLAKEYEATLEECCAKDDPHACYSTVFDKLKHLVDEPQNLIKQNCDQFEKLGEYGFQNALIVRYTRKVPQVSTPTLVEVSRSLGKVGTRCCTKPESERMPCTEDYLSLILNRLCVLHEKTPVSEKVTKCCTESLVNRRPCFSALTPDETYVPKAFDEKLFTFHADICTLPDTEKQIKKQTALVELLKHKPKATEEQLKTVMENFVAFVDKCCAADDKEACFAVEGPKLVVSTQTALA
smiles,measurement,setting,value
CN1CCN(C(=O)OC2=C(c3cccc4ncccc34)Oc3cc4ccccc4cc3-n3cccc32)CC1,Activity,[1],Active
same,IC50,[2],1210 nM
same,Activity,[3],Active
same,Activity,[4],Active
same,Ratio IC50,[5],0.71
same,Activity,[6],Active
same,Activity,[7],Active
same,Activity,[8],Active
same,Ratio IC50,[9],0.67
same,IC50,[10],730 nM
O=C(OC1=C(c2cccc3ncccc23)Oc2cc3ccccc3cc2-n2cccc21)C1CCNCC1,Activity,[11],Active
same,Activity,[12],Active
same,Activity,[13],Active
same,Activity,[14],Active
